Consider two compounds from ChEMBL document CHEMBL1153540, “Structure-based optimization of arylamides as inhibitors of soluble epoxide hydrolase” (J Med Chem, 2009).

Series [1] in a line: Plasma concentration in Sprague-Dawley rat at 5 mg/kg, po after 4 hrs by LC-MS/MS analysis. The class given is ADME, organism-based. Also on record: dose 5 mg/kg, route oral. A digest of the protocol:
(§1)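 Male Sprague-Dawley rats fitted with jugular catheters, fed, three per compound, dosed orally at 5 mg/kg. Vehicle was 1% CMC/0.2% Tween80 in water, or 80% PEG 400/20% pH 2 30 mM citric acid, depending on compound. Serial heparinized blood taken at 1, 2, 4 and 6 h. Plasma proteins precipitated with acetonitrile; compound quantified by LC/MS/MS in MRM mode.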

Series [2] in a line: Plasma concentration in Sprague-Dawley rat at 5 mg/kg, po after 1 hr by LC-MS/MS analysis. The class given is ADME, organism-based. Also on record: dose 5 mg/kg, route oral. A digest of the protocol:
as §1

Series [3] is described as follows: Aqueous solubility at pH 7.4. The class given is physicochemical.
The nature of series [4]: Plasma concentration in Sprague-Dawley rat at 5 mg/kg, po after 2 hrs by LC-MS/MS analysis. The class given is ADME, organism-based. Also on record: dose 5 mg/kg, route oral. A digest of the protocol:
as §1

Regarding `CS(=O)(=O)c1ccc(C(CCNC(=O)c2ccc(C#N)cc2)c2ccc(F)cc2)cc1` (stereo not given), the concentration at 4 h in series [1] was 3600 nM.
Consider `O=C(NCCC(c1ccc(F)cc1)c1ccc(F)cc1)c1ccc(OCC(F)(F)F)nc1`, for which the concentration at 4 h in series [1] was 100 nM. For the same compound, in series [2], the concentration at 1 h amounted to 300 nM. For the same compound, the solubility in series [3] is less than 0.1 µg/mL. Further, the concentration at 2 h in series [4] came to 200 nM.

The term solubility denotes the concentration that dissolves in the medium under given conditions. Lower therefore signals little dissolved substance.
